Test results published in ChEMBL document CHEMBL1127442, “Triazolinone biphenylsulfonamide derivatives as orally active angiotensin II antagonists with potent AT1 receptor affinity and enhanced AT2 affinity” (J Med Chem, 1994).
Where “and” joins values, the source holds several entries; their conditions need not be identical. Equal values may be shown once.

Assays:
Rattus norvegicus [1] = experiment: Inhibition of AII pressor response by the compound in conscious, normotensive rats, at 0.3 (mg/kg) intravenous dose; format: functional
How it was run: (§1)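 Male Sprague-Dawley rats (300-400 g) were conscious and catheterized for iv dosing and arterial pressure. Compound was given iv or po as the potassium salt in water, with PEG 400 for some oral doses. […] Peak inhibition is the mean of ≥2 rats.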

Rattus norvegicus [2] = experiment: Inhibition of AII pressor response by the compound in conscious, normotensive rats, at 0.3 (mg/kg) peroral dose; format: functional; how it was run: as §1
Rattus norvegicus [3] = experiment: Time from onset of action until significant (i.e., >=30%) inhibition of pressor response is no longer observed, at 0.3 (mg/kg) peroral dose; format: functional
How it was run: (§2)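 Conscious catheterized male Sprague-Dawley rats received compound iv or po as the water-soluble potassium salt, or in PEG 400 orally. AII (0.1 μg/kg iv) boluses were repeated at intervals while the compound was active.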

Rattus norvegicus [4] = experiment: Inhibition of AII pressor response by the compound in conscious, normotensive rats, at 1 (mg/kg) intravenous dose; format: functional; how it was run: as §1
[5] = target: T1, Type-1 angiotensin II receptor (Oryctolagus cuniculus, UniProt P34976); experiment: In vitro inhibitory activity against angiotensin II rabbit aorta AT1 receptor using radioligand [125I]-Sar Ile-AII; format: tissue-based
T1 sequence (P34976 whole entry): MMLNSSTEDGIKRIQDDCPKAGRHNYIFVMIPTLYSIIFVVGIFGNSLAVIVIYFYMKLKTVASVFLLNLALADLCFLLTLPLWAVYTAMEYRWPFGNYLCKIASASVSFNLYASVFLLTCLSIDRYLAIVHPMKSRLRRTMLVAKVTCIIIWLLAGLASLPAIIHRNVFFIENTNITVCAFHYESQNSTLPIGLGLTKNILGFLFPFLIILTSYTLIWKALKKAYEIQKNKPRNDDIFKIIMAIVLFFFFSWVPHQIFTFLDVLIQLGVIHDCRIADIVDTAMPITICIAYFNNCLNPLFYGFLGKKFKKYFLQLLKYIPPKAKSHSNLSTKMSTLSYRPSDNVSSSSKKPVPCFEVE

Rattus norvegicus [6] = experiment: Time from onset of action until significant (i.e., >=30%) inhibition of pressor response is no longer observed, at 1 (mg/kg) peroral dose; format: functional; how it was run: as §2
Rattus norvegicus [7] = experiment: Time from onset of action until significant (i.e., >=30%) inhibition of pressor response is no longer observed, at 1 (mg/kg) intravenous dose; format: functional
Rattus norvegicus [8] = experiment: Inhibition of AII pressor response by the compound in conscious, normotensive rats, at 1 (mg/kg) peroral dose; format: functional; how it was run: as §1
[9] = target: T2, Type-2 angiotensin II receptor (Rattus norvegicus, UniProt P35351); experiment: In vitro inhibitory activity against angiotensin II rat midbrain AT2 receptor using radioligand [125I]-Sar Ile-AII
T2 sequence (P35351 whole entry): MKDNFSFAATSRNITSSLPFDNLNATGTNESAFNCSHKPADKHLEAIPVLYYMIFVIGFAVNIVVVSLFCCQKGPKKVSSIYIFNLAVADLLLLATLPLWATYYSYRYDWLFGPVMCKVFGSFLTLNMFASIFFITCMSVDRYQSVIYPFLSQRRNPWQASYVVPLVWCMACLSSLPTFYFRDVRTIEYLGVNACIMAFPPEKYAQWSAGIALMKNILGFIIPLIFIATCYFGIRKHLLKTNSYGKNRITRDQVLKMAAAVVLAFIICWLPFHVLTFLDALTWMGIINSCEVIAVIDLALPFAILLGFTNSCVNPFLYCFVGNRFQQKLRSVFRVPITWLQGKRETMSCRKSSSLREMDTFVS
How it was run: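 Dithiothreitol ([…]) was added to the assay mixture to abolish residual AT1 binding. Tubes were run in duplicate, and IC50 came from nonlinear regression of displacement curves.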

Compound | IC50 [5] | IC50 [9] | also measured
CCCCc1nn(-c2ccccc2C(F)(F)F)c(=O)n1Cc1ccc(-c2ccccc2S(=O)(=O)NC(=O)OCC(C)C)cc1 | 0.42 nM | 170 nM | Inhibition (Rattus norvegicus [1]): 65%; Inhibition (Rattus norvegicus [2]): 61%; Duration (Rattus norvegicus [3]): >5 h and >3.5 h; Inhibition (Rattus norvegicus [4]): 72%; Duration (Rattus norvegicus [6]): >5 h; Duration (Rattus norvegicus [7]): >6 h; Inhibition (Rattus norvegicus [8]): 63%
CCCCc1nn(-c2ccccc2C(F)(F)F)c(=O)n1Cc1ccc(-c2ccccc2S(=O)(=O)NC(=O)c2cccs2)cc1 | 0.94 nM | 540 nM | Inhibition (Rattus norvegicus [4]): 76%; Duration (Rattus norvegicus [6]): 4.3 h; Duration (Rattus norvegicus [7]): >5.5 h; Inhibition (Rattus norvegicus [8]): 61%
CCCCc1nn(-c2ccccc2C(F)(F)F)c(=O)n1Cc1ccc(-c2ccccc2S(=O)(=O)NC(=O)c2occc2C)cc1 | 0.21 nM | 46 nM | Inhibition (Rattus norvegicus [4]): 92%; Duration (Rattus norvegicus [6]): >3.5 h; Duration (Rattus norvegicus [7]): >6 h; Inhibition (Rattus norvegicus [8]): 71%
CCCCc1nn(-c2ccccc2C(F)(F)F)c(=O)n1Cc1ccc(-c2ccccc2S(=O)(=O)NC(=O)c2ocnc2C)cc1 | 1.1 nM | 35 nM | –
CCCCc1nn(-c2ccccc2C(F)(F)F)c(=O)n1Cc1ccc(-c2ccccc2S(=O)(=O)NC(=O)C(c2ccccc2)c2ccccc2)cc1 | 2.8 nM | 320 nM | –
CCCCc1nn(-c2ccccc2C(F)(F)F)c(=O)n1Cc1ccc(-c2ccccc2S(=O)(=O)NC(=O)CCC2CCCC2)cc1 | 1.2 nM | 720 nM | –
CCCCc1nn(-c2ccccc2C(F)(F)F)c(=O)n1Cc1ccc(-c2ccccc2S(=O)(=O)NC(=O)c2ccccc2Br)cc1 | 0.4 nM | 45 nM | –
CCCCc1nn(-c2ccccc2C(F)(F)F)c(=O)n1Cc1ccc(-c2ccccc2S(=O)(=O)NC(=O)C(F)(F)F)cc1 | 0.8 nM | 400 nM | –
CCCCc1nn(-c2ccccc2C(F)(F)F)c(=O)n1Cc1ccc(-c2ccccc2S(=O)(=O)NC(=O)c2ccc(F)cc2)cc1 | 0.68 nM | 500 nM | –
CCCCc1nn(-c2ccccc2C(F)(F)F)c(=O)n1Cc1ccc(-c2ccccc2S(=O)(=O)NC(=O)c2cc(Cl)sc2Cl)cc1 | 2.6 nM | 87 nM | –
CCCCc1nn(-c2ccccc2C(F)(F)F)c(=O)n1Cc1ccc(-c2ccccc2S(=O)(=O)NC(=O)C2CC2C)cc1 (configuration not stated) | 0.56 nM | 120 nM | –
CCCCc1nn(-c2ccccc2C(F)(F)F)c(=O)n1Cc1ccc(-c2ccccc2S(=O)(=O)NC(=O)C(C)(C)C)cc1 | 1.3 nM | 160 nM | –
CCCCc1nn(-c2ccccc2C(F)(F)F)c(=O)n1Cc1ccc(-c2ccccc2S(=O)(=O)NC(=O)c2ccccc2C(F)(F)F)cc1 | 0.27 nM | 220 nM | –
CCCCc1nn(-c2ccccc2C(F)(F)F)c(=O)n1Cc1ccc(-c2ccccc2S(=O)(=O)NC(=O)c2ccccc2Cl)cc1 | 0.11 nM | 36 nM | Duration (Rattus norvegicus [6]): >6 h; Duration (Rattus norvegicus [7]): >24 h
CCCCc1nn(-c2ccccc2C(F)(F)F)c(=O)n1Cc1ccc(-c2ccccc2S(=O)(=O)NC(=O)c2c(C)cccc2C)cc1 | 5.9 nM | 190 nM | –
CCCCc1nn(-c2ccccc2C(F)(F)F)c(=O)n1Cc1ccc(-c2ccccc2S(=O)(=O)NC(=O)c2ccc(Br)o2)cc1 | 0.4 nM | 170 nM | –
CCCCc1nn(-c2ccccc2C(F)(F)F)c(=O)n1Cc1ccc(-c2ccccc2S(=O)(=O)NC(=O)C(C)C)cc1 | 0.8 nM | 150 nM | Inhibition (Rattus norvegicus [4]): 100%; Duration (Rattus norvegicus [6]): 1.3 h; Duration (Rattus norvegicus [7]): >6 h; Inhibition (Rattus norvegicus [8]): 45%
CCCCc1nn(-c2ccccc2C(F)(F)F)c(=O)n1Cc1ccc(-c2ccccc2S(=O)(=O)NC(=O)c2cc(C)oc2C(F)(F)F)cc1 | 0.17 nM | 60 nM | –
CCCCc1nn(-c2ccccc2C(F)(F)F)c(=O)n1Cc1ccc(-c2ccccc2S(=O)(=O)NC(=O)Cc2ccccc2)cc1 | 1.6 nM | 240 nM | –
CCCCc1nn(-c2ccccc2C(F)(F)F)c(=O)n1Cc1ccc(-c2ccccc2S(=O)(=O)NC(=O)c2ccoc2)cc1 | 3.9 nM | 700 nM | –
CCCCOC(=O)NS(=O)(=O)c1ccccc1-c1ccc(Cn2c(CCCC)nn(-c3ccccc3C(F)(F)F)c2=O)cc1 | 0.59 nM | 190 nM | –

Compound | IC50 [5] | IC50 [9] | also measured
CCCCc1nn(-c2ccccc2C(F)(F)F)c(=O)n1Cc1ccc(-c2ccccc2S(=O)(=O)NC(=O)c2ccc(Cl)cc2)cc1 | 1.2 nM | 520 nM | –
CCCCc1nn(-c2ccccc2C(F)(F)F)c(=O)n1Cc1ccc(-c2ccccc2S(=O)(=O)NC(=O)c2sccc2C)cc1 | 0.81 nM | 80 nM | –
CCCCc1nn(-c2ccccc2C(F)(F)F)c(=O)n1Cc1ccc(-c2ccccc2S(=O)(=O)NC(=O)c2ccc(C#N)cc2)cc1 | 0.76 nM | 400 nM | –
CCCCc1nn(-c2ccccc2C(F)(F)F)c(=O)n1Cc1ccc(-c2ccccc2S(=O)(=O)NC(=O)CC(C)(C)C)cc1 | 1.1 nM | 46 nM | Inhibition (Rattus norvegicus [1]): 69%; Duration (Rattus norvegicus [3]): >5.5 h
CCCCc1nn(-c2ccccc2C(F)(F)F)c(=O)n1Cc1ccc(-c2ccccc2S(=O)(=O)NC(=O)C2CCC2)cc1 | 0.84 nM | 100 nM | –
CCCCc1nn(-c2ccccc2C(F)(F)F)c(=O)n1Cc1ccc(-c2ccccc2S(=O)(=O)NC(=O)OCC)cc1 | 2.2 nM | 75 nM | –
CCCCc1nn(-c2ccccc2C(F)(F)F)c(=O)n1Cc1ccc(-c2ccccc2S(=O)(=O)NC(=O)c2cccc(C(F)(F)F)c2)cc1 | 3.3 nM | 580 nM | –
CCCCc1nn(-c2ccccc2C(F)(F)F)c(=O)n1Cc1ccc(-c2ccccc2S(=O)(=O)NC(=O)c2oc3ccccc3c2C)cc1 | 0.43 nM | 130 nM | –
CCCCc1nn(-c2ccccc2C(F)(F)F)c(=O)n1Cc1ccc(-c2ccccc2S(=O)(=O)NC(=O)c2sccc2Cl)cc1 | 0.27 nM | 30 nM | Inhibition (Rattus norvegicus [2]): 64%; Duration (Rattus norvegicus [3]): >5 h; Inhibition (Rattus norvegicus [4]): 90%; Duration (Rattus norvegicus [7]): >6 h
CCCCc1nn(-c2ccccc2C(F)(F)F)c(=O)n1Cc1ccc(-c2ccccc2S(=O)(=O)NC(=O)c2sccc2Br)cc1 | 0.72 nM | 43 nM | –
CCCCc1nn(CC(C)(C)C)c(=O)n1Cc1ccc(-c2ccccc2S(=O)(=O)NC(=O)c2ccccc2)cc1 | 3.3 nM | 2300 nM | –
CCCCc1nn(-c2ccccc2C(F)(F)F)c(=O)n1Cc1ccc(-c2ccccc2S(=O)(=O)NC(=O)c2ccc(Cl)s2)cc1 | 1.3 nM | 260 nM | –
CCCc1nn(-c2ccccc2C(F)(F)F)c(=O)n1Cc1ccc(-c2ccccc2S(=O)(=O)NC(=O)c2ccccc2)cc1 | 13 nM | 520 nM | –
CCCCc1nn(-c2ccccc2C(F)(F)F)c(=O)n1Cc1ccc(-c2ccccc2S(=O)(=O)NC(=O)c2cc3ccccc3s2)cc1 | 0.31 nM | 430 nM | –
CCCCc1nn(-c2ccccc2C(F)(F)F)c(=O)n1Cc1ccc(-c2ccccc2S(=O)(=O)NC(=O)c2ccccc2C)cc1 | 0.56 nM | 110 nM | Inhibition (Rattus norvegicus [4]): 89%; Duration (Rattus norvegicus [6]): >2 h; Duration (Rattus norvegicus [7]): >6 h; Inhibition (Rattus norvegicus [8]): 57%
CCCCc1nn(-c2ccccc2C(F)(F)F)c(=O)n1Cc1ccc(-c2ccccc2S(=O)(=O)NC(=O)C2CC2(F)F)cc1 (configuration not stated) | 0.64 nM | 86 nM | Inhibition (Rattus norvegicus [2]): 59%; Duration (Rattus norvegicus [3]): >4 h; Inhibition (Rattus norvegicus [4]): 80%; Duration (Rattus norvegicus [7]): >5 h
CCCCc1nn(-c2ccccc2C(F)(F)F)c(=O)n1Cc1ccc(-c2ccccc2S(=O)(=O)NC(=O)CCCCCN)cc1 | 1.3 nM | 100 nM | –
CCCCc1nn(-c2ccccc2C(F)(F)F)c(=O)n1Cc1ccc(-c2ccccc2S(=O)(=O)NC(=O)C2CCCCC2)cc1 | 0.15 nM | 160 nM | –
CCCCc1nn(-c2ccccc2C(F)(F)F)c(=O)n1Cc1ccc(-c2ccccc2S(=O)(=O)NC(=O)c2ccccc2OC)cc1 | 0.41 nM | 72 nM | –
CC1CC1Cc1nn(-c2ccccc2C(F)(F)F)c(=O)n1Cc1ccc(-c2ccccc2S(=O)(=O)NC(=O)c2ccccc2)cc1 (configuration not stated) | 5.8 nM | 500 nM | –
